The text below walks through data of ChEMBL document CHEMBL1275441, “Effect of impaired renal function on the pharmacokinetics of tomopenem (RO4908463/CS-023), a novel carbapenem” (Antimicrob Agents Chemother, 2008).

The structures appear in SMILES notation.

Holding throughout (conditions): in vivo
Data set [1] has as its system Homo sapiens. The experiment in a line: Drug excretion in human with creatinine clearance of =< 30 ml/min assessed as RO4957463 level at 1500 mg, iv administered as single dose after 24 hrs. Format: ADME, organism-based. The method in brief: (§1)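 After a single 1,500 mg i.v. infusion over 60 min, urine was collected 0–6, 6–12 and 12–24 h post-dose, with volume and pH recorded. Aliquots were mixed 1:1 with 0.5 M MOPS, protected from light and frozen at −70°C. Parent and metabolite were assayed by a validated method. CLR = Ae24/plasma AUC24. n = 8 per group, mean ± SD.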

For data set [2], the system named is Homo sapiens. The experiment in a line: Drug excretion in human with creatinine clearance of 30-49 ml/min assessed as RO4957463 level at 1500 mg, iv administered as single dose after 24 hrs. The format is ADME, organism-based. The essentials: as §1
The test system of data set [3] is Homo sapiens. The experiment in a line: Dose normalized excretion in human with creatinine clearance of =< 30 ml/min assessed as RO4957463 level at 1500 mg, iv administered as single dose after 24 hrs. Format: ADME, organism-based. The essentials:
as §1

In data set [4] the test system is Homo sapiens. The experiment in a line: Renal clearance in human with creatinine clearance of 30-49 ml/min assessed as RO4957463 level at 1500 mg, iv administered as single dose after 24 hrs. Format: ADME, organism-based, Kidney. The method in brief: as §1
Data set [5] has as its system Homo sapiens. As to the kind of experiment: Drug excretion in human with creatinine clearance of 50-79 ml/min assessed as RO4957463 level at 1500 mg, iv administered as single dose after 24 hrs. The format is ADME, organism-based. The method in brief:
as §1

Data set [6] deals with Homo sapiens. As to the kind of experiment: Renal clearance in human with creatinine clearance of 50-79 ml/min assessed as RO4957463 level at 1500 mg, iv administered as single dose after 24 hrs. The format is ADME, organism-based, Kidney. The method in brief:
(§2)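 Single 1,500 mg i.v. infusion over 60 min, with 8 subjects per renal-function group (CL_CR by Cockcroft-Gault at screening). Urine was collected at 0–6, 6–12 and 12–24 h, volume and pH recorded, and aliquots mixed 1:1 with 0.5 M MOPS. Samples were frozen at −70°C, protected from light, and assayed by a validated method. CL_R = A_e24/AUC₂₄.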

Data set [7] has as its system Homo sapiens. The experiment in a line: Dose normalized excretion in human with creatinine clearance of 30-49 ml/min assessed as RO4957463 level at 1500 mg, iv administered as single dose after 24 hrs. The format is ADME, organism-based. The method in brief: as §1
In data set [8] the test system is Homo sapiens. As to the kind of experiment: Dose normalized excretion in human with creatinine clearance of => 80 ml/min assessed as RO4957463 level at 1500 mg, iv administered as single dose after 24 hrs. Format: ADME, organism-based. The method in brief: as §1
For data set [9], the system named is Homo sapiens. As to the kind of experiment: Renal clearance in human with creatinine clearance of =< 30 ml/min assessed as RO4957463 level at 1500 mg, iv administered as single dose after 24 hrs. Format: ADME, organism-based, Kidney. The essentials: as §2
Data set [10] concerns Homo sapiens. As to the kind of experiment: Renal clearance in human with creatinine clearance of => 80 ml/min assessed as RO4957463 level at 1500 mg, iv administered as single dose after 24 hrs. Format: ADME, organism-based, Kidney. The essentials: as §2
Data set [11] relates to Homo sapiens. As to the kind of experiment: Drug excretion in human with creatinine clearance of => 80 ml/min assessed as RO4957463 level at 1500 mg, iv administered as single dose after 24 hrs. Format: ADME, organism-based. The method in brief: as §1
Data set [12] has as its system Homo sapiens. As to the kind of experiment: Dose normalized excretion in human with creatinine clearance of 50-79 ml/min assessed as RO4957463 level at 1500 mg, iv administered as single dose after 24 hrs. Format: ADME, organism-based. The essentials: as §1

Turning to `C[C@@H]1[C@H]([C@H](C(=O)O)[C@@H](C)O)N=C(C(=O)O)[C@H]1S[C@H]1C[C@@H](C(=O)N2CC[C@H](NC(=O)CNC(=N)N)C2)N(C)C1`, the Activity in the data set on Homo sapiens [1] was 194 mg; with Homo sapiens [2], 281 mg; with Homo sapiens [3], 13.1%; in the data set on Homo sapiens [5] it was 279 mg; in the data set on Homo sapiens [7], 18.7%; with Homo sapiens [8], 16%. In addition, the Activity is recorded as 240 mg in the data set with Homo sapiens [11] and 18.6% in the data set with Homo sapiens [12]. Also, the CL_renal with Homo sapiens [4] is 3.91 L/h; with Homo sapiens [6], 8.27 L/h; in the data set with Homo sapiens [9] it was 1.01 L/h; in the data set on Homo sapiens [10], 13.2 L/h.
